The values that follow come from ChEMBL document CHEMBL3763137, “Design and synthesis of novel 4'-demethyl-4-deoxypodophyllotoxin derivatives as potential anticancer agents” (Bioorg Med Chem Lett, 2016).

Active and inactive are the calls of the source. The rule behind the calls is not given here.

A short description of series [1]: Antiproliferative activity against human HCT116 cells after 48 hrs by MTT assay. Type of series: functional, cell-based. Conditions: HCT-116, 48 h. Summed up: (§1)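 Human cancer cells (HCT-116, HepG2 or MGC-803) incubated with compound for 48 h. Viability read by MTT assay. IC50 taken from dose-response curves. Mean ± SD of three separate assays.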
For orientation: Tetrazolium assays rely on reduction of a dye to a coloured formazan, in cell work by metabolically active cells.

Series [2] deals with HepG2. Kind of series: Antiproliferative activity against human HepG2 cells after 48 hrs by MTT assay. Type of series: functional, cell-based. The note with it: HepG2, 48 h. Summed up:
as §1

The nature of series [3]: Antiproliferative activity against human MGC803 cells after 48 hrs by MTT assay. Conditions: MGC-803, 48 h. It is filed as functional, cell-based. The gist of the method:
as §1

Series [4] is described as follows: Cell cycle arrest in human MGC803 cells assessed as accumulation at G0/G1 phase at 10 uM after 24 hrs by propidium iodide staining based flow cytometric analysis (reference value: 77.59 %). It is filed as functional. Conditions: MGC-803. The gist of the method:
(§2)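 MGC-803 cells were exposed for 24 h to 0 (untreated), 10, 20 or 40 µM. The percentage of cells in each cell-cycle phase was measured by flow cytometry. Values are mean ± SD of three independent experiments, with P compared to control.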
Background: A flow cytometer gives signals particle by particle.

Series [5] in a line: Cell cycle arrest in human MGC803 cells assessed as accumulation at S phase at 10 uM after 24 hrs by propidium iodide staining based flow cytometric analysis (reference value: 20.52 %). It is filed as functional. The note with it: MGC-803. The gist of the method: as §2
Series [6] can be described thus: Cell cycle arrest in human MGC803 cells assessed as accumulation at G2/M phase at 10 uM after 24 hrs by propidium iodide staining based flow cytometric analysis (reference value: 1.89 %). It is filed as functional. The note with it: MGC-803. Summed up: as §2
Series [7] can be described thus: Cell cycle arrest in human MGC803 cells assessed as accumulation at G0/G1 phase at 20 uM after 24 hrs by propidium iodide staining based flow cytometric analysis (reference value: 77.59 %). It is filed as functional. The note with it: MGC-803. Summed up:
as §2

Series [8] can be described thus: Cell cycle arrest in human MGC803 cells assessed as accumulation at S phase at 20 uM after 24 hrs by propidium iodide staining based flow cytometric analysis (reference value: 20.52 %). Type of series: functional. Conditions: MGC-803. The gist of the method:
as §2

The nature of series [9]: Cell cycle arrest in human MGC803 cells assessed as accumulation at G2/M phase at 20 uM after 24 hrs by propidium iodide staining based flow cytometric analysis (reference value: 1.89 %). Type of series: functional. The note with it: MGC-803. The gist of the method: as §2
Series [10] can be described thus: Cell cycle arrest in human MGC803 cells assessed as accumulation at G0/G1 phase at 40 uM after 24 hrs by propidium iodide staining based flow cytometric analysis (reference value: 77.59 %). It is filed as functional. Conditions: MGC-803. The gist of the method:
as §2

The nature of series [11]: Cell cycle arrest in human MGC803 cells assessed as accumulation at S phase at 40 uM after 24 hrs by propidium iodide staining based flow cytometric analysis (reference value: 20.52 %). Type of series: functional. Conditions: MGC-803. Summed up:
as §2

Series [12] is described as follows: Cell cycle arrest in human MGC803 cells assessed as accumulation at G2/M phase at 40 uM after 24 hrs by propidium iodide staining based flow cytometric analysis (reference value: 1.89 %). It is filed as functional. Conditions: MGC-803. Summed up: as §2
Series [13] can be described thus: Cell cycle arrest in human MGC803 cells assessed as accumulation at G2/M phase after 24 hrs by propidium iodide staining based flow cytometric analysis. Type of series: functional. The note with it: MGC-803. Summed up: as §2
The nature of series [14]: Downregulation of cyclin A expression in human MGC803 cells after 24 hrs by Western blot analysis. Conditions: MGC-803. It is filed as functional, cell-based. Summed up: (§3)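 MGC-803 cells were incubated for 24 h at 0, 10, 20 or 40 µM. Levels of cyclin A, cyclin B, CDK1, cdc25c and p21 were detected by Western blot with specific antibodies, with P compared to 0 µM.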
On the technique in general: In western blotting, separated proteins are transferred to a membrane and probed.

Series [15] can be described thus: Downregulation of cyclin B expression in human MGC803 cells after 24 hrs by Western blot analysis. Conditions: MGC-803. Type of series: functional, cell-based. Summed up: as §3
A short description of series [16]: Downregulation of CDK1 expression in human MGC803 cells after 24 hrs by Western blot analysis. It is filed as functional, cell-based. Conditions: MGC-803. Summed up:
as §3

Series [17] in a line: Downregulation of CDK2 expression in human MGC803 cells at 10 to 40 uM after 24 hrs by Western blot analysis. Type of series: functional, cell-based. Conditions: MGC-803.
Series [18] in a line: Downregulation of cdc25c expression in human MGC803 cells at 10 to 40 uM after 24 hrs by Western blot analysis. Conditions: MGC-803. It is filed as functional, cell-based. Summed up:
as §3

A short description of series [19]: Upregulation of p21 expression in human MGC803 cells at 10 to 40 uM after 24 hrs by Western blot analysis. It is filed as functional, cell-based. The note with it: MGC-803. The gist of the method: as §3
The test system of series [20] is Mus musculus. Kind of series: Toxicity in ICR mouse xenografted with human HepG2 cells assessed as body weight at 1 mg/kg, iv administered every 2 days measured on day 1 (reference value: 21 +/- 0.89 g). It is filed as organism-based. The note with it: in vivo, 48 h.
The test system of series [21] is Mus musculus. Kind of series: Toxicity in ICR mouse xenografted with human HepG2 cells assessed as body weight at 2 mg/kg, iv administered every 2 days measured on day 1 (reference value: 21 +/- 0.89 g). The note with it: in vivo, 48 h. Type of series: organism-based.
The subject of series [22] is Mus musculus. As to the kind of experiment: Toxicity in ICR mouse xenografted with human HepG2 cells assessed as body weight at 4 mg/kg, iv administered every 2 days measured on day 1 (reference value: 21 +/- 0.89 g). Conditions: in vivo, 48 h. Type of series: organism-based.
The subject of series [23] is Mus musculus. As to the kind of experiment: Toxicity in ICR mouse xenografted with HepG2 cells assessed as body weight at 1 mg/kg, iv administered every 2 days measured on day 14 (reference value: 30.10 +/- 2.39 g). Type of series: organism-based. The note with it: in vivo, 48 h.
Series [24] deals with Mus musculus. As to the kind of experiment: Toxicity in ICR mouse xenografted with HepG2 cells assessed as body weight at 2 mg/kg, iv administered every 2 days measured on day 14 (reference value: 30.10 +/- 2.39 g). The note with it: in vivo, 48 h. Type of series: organism-based.
The subject of series [25] is Mus musculus. As to the kind of experiment: Toxicity in ICR mouse xenografted with HepG2 cells assessed as body weight at 4 mg/kg, iv administered every 2 days measured on day 14 (reference value: 30.10 +/- 2.39 g). It is filed as organism-based. Conditions: in vivo, 48 h.
The test system of series [26] is HepG2. As to the kind of experiment: Antitumor activity against human HepG2 cells xenografted in ICR mouse assessed as tumor growth inhibition at 4 mg/kg, iv administered every 2 days measured after 14 days relative to control. Type of series: functional. The note with it: read-out: TGI. The gist of the method:
(§4)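 HepG2 xenografts established in ICR mice, then randomized into four groups (n = 10 each). Compound given intravenously every two days; control group received vehicle at 0.4 mL/mouse. Tumors weighed after two weeks (day 14); inhibitory ratio calculated versus vehicle control. Body weights recorded on days 1 and 14.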

Series [27] deals with HepG2. As to the kind of experiment: Antitumor activity against human HepG2 cells xenografted in ICR mouse assessed as tumor growth inhibition at 1 mg/kg, iv administered every 2 days measured after 14 days relative to control. Type of series: functional. The note with it: read-out: TGI. Summed up:
as §4

Series [28] deals with HepG2. Kind of series: Antitumor activity against human HepG2 cells xenografted in ICR mouse assessed as tumor growth inhibition at 2 mg/kg, iv administered every 2 days measured after 14 days relative to control. Type of series: functional. Conditions: read-out: TGI. Summed up:
as §4

Series [29] in a line: Cell cycle arrest in human MGC803 cells assessed as decrease in cell level at G1 phase after 24 hrs by propidium iodide staining based flow cytometric analysis. It is filed as functional. Conditions: MGC-803. The gist of the method:
as §2

The subject of series [30] is HepG2. Kind of series: Antitumor activity against human HepG2 cells xenografted in iv dosed ICR mouse assessed as tumor retardation effect administered every 2 days measured after 14 days. It is filed as functional, organism-based.

The IC50 is the concentration at which inhibition is half-maximal. Take `COc1cc([C@@H]2c3cc4c(cc3C[C@H]3COC(=O)[C@@H]32)OCO4)cc(OC)c1OCC(=O)Nc1ccccc1[N+](=O)[O-]`: the IC50 (in series [1]; in the series with HepG2 [2]; in series [3]) was more than 10 µM each time.

For the compound `COc1cc([C@@H]2c3cc4c(cc3C[C@H]3COC(=O)[C@@H]32)OCO4)cc(OC)c1OCC(=O)Nc1cccc([N+](=O)[O-])c1`, the IC50 is 3.2 µM in series [1], more than 10 µM in the series with HepG2 [2] and 2.82 µM in series [3].

`COc1cc([C@@H]2c3cc4c(cc3C[C@H]3COC(=O)[C@@H]32)OCO4)cc(OC)c1OCC(=O)Nc1ccccc1C`: the half-inhibitory concentration (IC50) in series [1] is more than 10 µM; with HepG2 [2], 7.8 µM; in series [3] it was 4.05 µM.

Consider `COc1cc([C@@H]2c3cc4c(cc3C[C@H]3COC(=O)[C@@H]32)OCO4)cc(OC)c1OCC(=O)Nc1ccccc1F`, for which the IC50 in series [1] amounted to 2.2 µM; with HepG2 [2], 1.08 µM; in series [3] it was 0.22 µM. Also, the Activity in series [4] was determined as 41.9%; in series [5] it was 50.8%; in series [6], 7.29%; in series [7] it was 7.22%; in series [8] it was 20.5%; in series [9] it was 72.3%. The Activity in series [10] is 1.8%; in [11], 22.7%; in series [12], 75.5%; in series [13], “Dose-dependent effect”; in [14], “Dose-dependent effect”; in series [15], “Dose-dependent effect”. Further, the Activity result in series [16] is “Dose-dependent effect”; with Mus musculus [20], 20.82 g; in the series on Mus musculus [21], 20.91 g; in the series on Mus musculus [22], 21.3 g; with Mus musculus [23], 29.09 g; in the series on Mus musculus [24], 28.36 g. The values for the Activity (with Mus musculus [25]; in series [29]; in the series on HepG2 [30]) were 27.2 g, “Dose-dependent effect” and “Dose-dependent effect”, respectively. Moreover, the result in series [17] was inactive. Also, the result in series [18] and in [19] was Active. Besides, the inhibition in vivo at 4 mg/kg in the series with HepG2 [26] was found to be 45.6%. In addition, in the series with HepG2 [27], the inhibition in vivo at 1 mg/kg was 6.09%. Besides, the inhibition in vivo at 2 mg/kg in the series with HepG2 [28] was 26.6%.

Take `COc1ccc(NC(=O)COc2c(OC)cc([C@@H]3c4cc5c(cc4C[C@H]4COC(=O)[C@@H]43)OCO5)cc2OC)cc1`: the IC50 (in [1]; in the series with HepG2 [2]; in series [3]) was more than 10 µM throughout.

With `COc1cc([C@@H]2c3cc4c(cc3C[C@H]3COC(=O)[C@@H]32)OCO4)cc(OC)c1OCC(=O)Nc1ccccc1`, the IC50 is more than 10 µM in series [1], more than 10 µM in the series with HepG2 [2] and 2.54 µM in series [3].

Turning to `COc1cc([C@@H]2c3cc4c(cc3C[C@H]3COC(=O)[C@@H]32)OCO4)cc(OC)c1OCC(=O)Nc1cccc(F)c1`, the IC50 (in series [1]; in the series on HepG2 [2]; in series [3]) was more than 10 µM throughout.

As for `COc1cc([C@@H]2c3cc4c(cc3C[C@H]3COC(=O)[C@@H]32)OCO4)cc(OC)c1OCC(=O)Nc1c(C)cccc1Cl`, the IC50 is more than 10 µM in series [1], more than 10 µM in the series with HepG2 [2] and 6.16 µM in [3].

For `COc1cc([C@@H]2c3cc4c(cc3[C@@H](O[C@@H]3O[C@@H]5CO[C@@H](C)O[C@H]5[C@H](O)[C@H]3O)[C@H]3COC(=O)[C@H]23)OCO4)cc(OC)c1O` [ETOPOSIDE], the IC50 is 1.7 µM in series [1], 5.62 µM in the series with HepG2 [2] and more than 10 µM in series [3].

With `COc1cc([C@@H]2c3cc4c(cc3C[C@H]3COC(=O)[C@@H]32)OCO4)cc(OC)c1OCC(=O)Nc1cccc(Cl)c1`, the IC50 in series [1] amounted to 2.68 µM; in the series on HepG2 [2] it was 2.97 µM; in series [3], 1.24 µM.

`COc1cc([C@@H]2c3cc4c(cc3C[C@H]3COC(=O)[C@@H]32)OCO4)cc(OC)c1OCC(=O)Nc1ccccc1Cl`: the IC50 (in series [1]; in the series with HepG2 [2]; in [3]) was more than 10 µM each time.
